Measurements pooled from the literature.
Lines come from different studies, so protocols differ.
Target: Tyrosine-protein kinase ITK/TSK (ITK, Homo sapiens, UniProt Q08881)
One construct used (Q08881 1-620): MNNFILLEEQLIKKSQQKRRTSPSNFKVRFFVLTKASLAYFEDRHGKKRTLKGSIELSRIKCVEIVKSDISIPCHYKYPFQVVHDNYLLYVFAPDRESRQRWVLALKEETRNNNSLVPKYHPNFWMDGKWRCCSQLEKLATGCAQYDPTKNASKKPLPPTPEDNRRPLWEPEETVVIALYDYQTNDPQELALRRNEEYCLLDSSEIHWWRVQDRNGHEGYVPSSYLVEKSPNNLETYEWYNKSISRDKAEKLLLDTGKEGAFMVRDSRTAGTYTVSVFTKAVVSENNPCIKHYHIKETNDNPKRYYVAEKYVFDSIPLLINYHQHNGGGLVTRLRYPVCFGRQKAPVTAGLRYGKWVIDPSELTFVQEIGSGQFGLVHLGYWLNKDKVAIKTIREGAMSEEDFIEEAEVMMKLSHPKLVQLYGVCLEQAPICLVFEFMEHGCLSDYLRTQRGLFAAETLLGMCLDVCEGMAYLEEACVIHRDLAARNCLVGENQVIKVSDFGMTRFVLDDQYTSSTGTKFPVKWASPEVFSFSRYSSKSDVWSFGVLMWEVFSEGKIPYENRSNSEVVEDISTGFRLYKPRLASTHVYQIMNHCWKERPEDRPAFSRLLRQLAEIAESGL

O=c1cc(-c2cccc3c2Sc2ccccc2S3)oc(N2CCOCC2)c1  remaining activity (enzyme activity, inhibitor; 0.5 µM): 96.6%
Cc1cnc(NC2CCOCC2)nc1-n1cnc(C(=O)NC(CN)c2cc(F)cc(Cl)c2)c1 (stereo not drawn)  remaining activity (enzyme activity, inhibitor, radiometric; 1 µM): 92%
C[C@@H]1CN(c2cc(-c3n[nH]c4ccc(OC5(C)CC5)cc34)ncn2)C[C@H](C)O1  remaining binding (cell-free assay, competition with immobilised ligand; 0.1 µM): 87%
Cc1ccc(C(=O)NCc2ccsc2)cc1C#Cc1cn(C(C)C)c2ncnc(N)c12  activity vs control (enzyme activity, inhibitor; 1 µM): 97%
CCc1ccccc1C(=O)Nc1n[nH]c2c(C)c(F)c(C3C(C#N)=C(C)N(C)C(C)=C3C#N)cc12  remaining binding (cell-free assay, competition with immobilised ligand; 1 µM): 86%
CNC(=O)c1cc(Oc2ccc(NC(=O)Nc3ccc(Cl)c(C(F)(F)F)c3)cc2)ccn1  inhibition (enzyme activity, inhibitor; 0.3 µM): -10%
COc1cc(C)c(Sc2cnc(NC(=O)c3ccc(N4CCN(CCCCCCCNC(=O)COc5cccc6c5C(=O)N(C5CCC(=O)NC5=O)C6=O)CC4)cc3)s2)cc1C(=O)N1CCN(C(C)=O)CC1 (stereo not drawn)  inhibition (binding; 1 µM): > 90%
COc1cc2nccc(Oc3ccc(NC(=S)NC(=O)c4ccccc4C)cc3)c2cc1OC  remaining activity (enzyme activity, inhibitor; 0.5 µM): 80.6%
O=C(Nc1cccnn1)N1CCC(=Cc2cccc(Oc3ccc(C(F)(F)F)cn3)c2)CC1  remaining binding (cell-free assay, competition with immobilised ligand; 1 µM): 100%
c1cnn2ncc(-c3ccnc(N4CCC45COC5)n3)c2c1  remaining binding (binding; 1 µM): 100%
CCN(CC)CCNC(=O)c1c(C)[nH]c(/C=C2\C(=O)Nc3ccc(F)cc32)c1C  inhibition (enzyme activity, inhibitor; 0.3 µM): 48%
COc1cc2c(Nc3ccc(Br)cc3F)ncnc2cc1OCC1CCN(C)CC1  remaining signal (cell-free assay; 0.5 µM): 101%
CCCOc1ccc([C@H]2[C@H](C(=O)O)[C@@H](c3ccc4c(c3)OCO4)CN2CC(=O)Nc2c(CC)cccc2CC)cc1  remaining binding (cell-free assay, competition with immobilised ligand; 1 µM): 96%
Cc1cc(NC(=O)c2cccc3cc(-c4cccc5[nH]nc(N)c45)ccc23)ccc1F  activity vs control (enzyme activity, inhibitor; 0.1 µM): 104%
COc1cc2ncnc(Nc3ccc(Oc4ccccc4)cc3C)c2cc1OC  inhibition (enzyme activity, inhibitor; 1 µM): 3%
CO[C@H]1CC[C@H](CNc2ccc(S(=O)(=O)NC(=O)c3ccc(N4CCN(CC5=C(c6ccc(Cl)cc6)CC(C)(C)CC5)CC4)cc3Oc3cnc4[nH]ccc4c3)cc2[N+](=O)[O-])CC1  remaining binding (cell-free assay, competition with immobilised ligand; 1 µM): 87%
CN(C)C1CCN(CC#Cc2nn(C3CCCC3)c3nc(NCc4ccccc4)ncc23)C1 (stereo not drawn)  inhibition (enzyme activity, inhibitor, FRET; 0.1 µM): 1%
O=c1c2ccccc2[nH]c(=S)n1CCN1CCC(=C(c2ccc(F)cc2)c2ccc(F)cc2)CC1  remaining activity (enzyme activity, inhibitor; 0.5 µM): 97.1%
CN1CC(Oc2cnc(C#N)cc2-c2ccn3nc(NC(=O)C4CC4)cc3c2)C1  inhibition (enzyme activity, inhibitor; 1 µM): 3%
CS(=O)(=O)N1CCCC(NC(=O)[C@H](CCC2CCCCC2)NC(=O)c2ccc(CNc3ncnc4c3nnn4-c3ccccc3)cc2)C1 (stereo partly drawn)  remaining binding (cell-free assay, competition with immobilised ligand; 0.1 µM): 100%
COc1cc2nccc(Oc3ccc(NC(=O)c4c5n(n(-c6ccc(F)cc6)c4=O)CCCC5)cc3)c2cc1OC  inhibition (enzyme activity, inhibitor; 0.1 µM): 9%
CCN(CC)CCNC(=O)c1c(C)[nH]c(/C=C2\C(=O)Nc3ccc(Cl)cc32)c1C  remaining activity (enzyme activity, inhibitor; 0.5 µM): 30%
Cc1nc(C2CCN(C(=O)c3ccc(OC(F)(F)F)cc3N)CC2)c2ncc(N3CCN(C)CC3)cc2n1  remaining binding (cell-free assay, competition with immobilised ligand; 1 µM): 89%
Nc1ncnc2occ(-c3ccc(NC(=O)Nc4cc(C(F)(F)F)ccc4F)cc3)c12  remaining signal (cell-free assay; 20 µM): 12%
O=C(Nc1cnn(-c2csc(C(=O)NC3COC3)c2)c1)Nc1ccccc1Cl  remaining activity (enzyme activity, inhibitor; 5 µM): 107%
CC(C)(C)c1nc(-c2cccc(NS(=O)(=O)c3c(F)cccc3F)c2F)c(-c2ccnc(N)n2)s1  remaining activity (enzyme activity, inhibitor, radiometric; 1 µM): 109%
CNCc1ccccc1-c1csc([C@H](C)Nc2nc(C)nc3cc(OC)c(OC)cc23)c1  remaining binding (cell-free assay, competition with immobilised ligand; 1 µM): 100%
